Active and inactive are the calls of the source. The calls are words filed in the database; no cut-off is given here.
What was measured:
Rattus norvegicus [1] = assay: Hypoglycemic activity in 48-hrs fasted rat assessed as decrease in blood glucose level at 300 mg/kg, ip measured up to 4 hrs after drug administration; type: functional, organism-based; design: dose 300 mg/kg
Outline: (§1)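 Male rats of about 200 g were fasted 48 h. A zero-time tail-vein blood sample was taken on the morning of the test, then compound was given ip as a suspension in 0.9% saline or orally as a suspension in 0.5% tragacanth. Vehicle-only rats served as controls. Tail-vein blood was sampled at 1, 2 and 4 h for glucose.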

Rattus norvegicus [2] = assay: Hypoglycemic activity in 48-hrs fasted rat assessed as decrease in blood glucose level at 300 mg/kg, po measured up to 4 hrs after drug administration; type: functional, organism-based; design: dose 300 mg/kg; outline: as §1
Rattus norvegicus [3] = assay: Hypoglycemic activity in 48-hrs fasted rat assessed as decrease in blood glucose level at 200 mg/kg, ip after 2 hrs; type: functional; conditions: route intraperitoneal; outline: as §1
Rattus norvegicus [4] = assay: Hypoglycemic activity in 48-hrs fasted rat assessed as decrease in blood glucose level at 200 mg/kg, ip after 1 hr; type: functional; conditions: route intraperitoneal; outline: as §1
Rattus norvegicus [5] = assay: Toxicity in 48-hrs fasted rat assessed as mortality at 200 mg/kg, ip after 4 hrs; type: organism-based; design: dose 200 mg/kg, route intraperitoneal; conditions: in vivo
Outline: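 Male rats, about 200 g, fasted 48 h before dosing. Given ip as a suspension in 0.9% saline; vehicle-only group run as controls. Tail-vein blood taken at time zero and at 1, 2 and 4 h after dosing.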

Rattus norvegicus [6] = assay: Hypoglycemic activity in 48-hrs fasted rat assessed as decrease in blood glucose level at 200 mg/kg, po after 1 hr; type: functional; outline: as §1
Rattus norvegicus [7] = assay: Hypoglycemic activity in 48-hrs fasted rat assessed as decrease in blood glucose level at 200 mg/kg, po after 4 hrs; type: functional; outline: as §1
Rattus norvegicus [8] = assay: Hypoglycemic activity in 48-hrs fasted rat assessed as decrease in blood glucose level at 200 mg/kg, po after 2 hrs; type: functional; outline: as §1

For `CS(=O)(=O)c1cccnc1C(=O)O`, the Activity (Rattus norvegicus [1]) was “inactive” and the Activity (Rattus norvegicus [2]) was “inactive”.
With `O=C(O)c1nc(C(=O)O)c(S)cc1S` the Activity (Rattus norvegicus [1]) was “inactive” and the Activity (Rattus norvegicus [2]) was “inactive”.
In the case of `O=C(O)c1nc2ccccc2cc1S`, the Activity (Rattus norvegicus [1]) is reported as “inactive” and the Activity (Rattus norvegicus [2]) is reported as “inactive”.
In the case of `O=C(O)c1[nH]c2ccccc2c1S`, the inhibition in vivo at 200 mg/kg (Rattus norvegicus [3]) is reported as 51%, the inhibition in vivo at 200 mg/kg (Rattus norvegicus [4]) is reported as 45% and the Activity (Rattus norvegicus [5]) is reported as “Toxic”.
With `C[S+]([O-])c1cccnc1C(=O)O` (centres undefined) the Activity (Rattus norvegicus [1]) was “inactive” and the Activity (Rattus norvegicus [2]) was “inactive”.
`O=C(O)c1ncc(S)cc1S` was tested, and the Activity (Rattus norvegicus [1]) was “inactive” and the Activity (Rattus norvegicus [2]) was “inactive”.
For `O=C(O)c1ncc2ccccc2c1S`, the Activity (Rattus norvegicus [1]) was “inactive” and the Activity (Rattus norvegicus [2]) was “inactive”.
`O=C(O)c1nccnc1S` was tested, and the Activity (Rattus norvegicus [1]) was “inactive” and the Activity (Rattus norvegicus [2]) was “inactive”.
With `CCOC(=O)c1ncsc1S` the Activity (Rattus norvegicus [1]) was “inactive” and the Activity (Rattus norvegicus [2]) was “inactive”.
In the case of `CCCCNC(=O)NS(=O)(=O)c1ccc(C)cc1` [TOLBUTAMIDE], the inhibition in vivo at 200 mg/kg (Rattus norvegicus [6]) is reported as 28%, the inhibition in vivo at 200 mg/kg (Rattus norvegicus [7]) is reported as 48% and the inhibition in vivo at 200 mg/kg (Rattus norvegicus [8]) is reported as 47%.
In the case of `O=C(O)c1ccc(S)c(C(=O)O)n1`, the Activity (Rattus norvegicus [1]) is reported as “inactive” and the Activity (Rattus norvegicus [2]) is reported as “inactive”.

From ChEMBL document CHEMBL3243938, “Mercapto heterocyclic carboxylic acids, analogues of 3-mercaptopicolinic acid” (J Med Chem, 1977)
